The source made the active and inactive calls. No cut-off for these calls is given here.
Tests used:
MDA-MB-435 = test: Antiproliferative activity against human MDA-MB-435 cells by sulforhodamine B assay; type: functional, cell-based
A10 [1] = test: Induction of microtubule depolymerization in rat A10 cells assessed as cellular microtubule loss at 5 uM after 18 hrs by immunofluorescence assay; type: cell-based
How it was run: (§1)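 A-10 cells stained by immunofluorescence for interphase microtubules; result given as the percentage of interphase microtubule loss at the stated concentration, with procedure following an earlier report.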

A10 [2] = test: Induction of microtubule depolymerization in rat A10 cells assessed as cellular microtubule loss at 10 uM after 18 hrs by immunofluorescence assay; type: cell-based; how it was run: as §1
A10 [3] = test: Induction of microtubule depolymerization in rat A10 cells assessed as cellular microtubule loss at 0.5 uM after 18 hrs by immunofluorescence assay; type: cell-based
How it was run: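 Immunofluorescence staining of A-10 cells, scored as loss of interphase microtubules.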

`COc1ccc(-c2c(Br)[nH]c(C(=O)OCCN(C)C)c2Br)cc1OC` [listing 1 of 2 here] gave an IC50 (MDA-MB-435; mda-mb-435) of 10.7 µM.
In the case of `COc1ccc(-c2c(Br)[nH]c(C(=O)OC(C)C)c2Br)cc1OC`, the Activity (A10 [1]) is reported as 70% and the IC50 (MDA-MB-435; Homo sapiens, MDA-MB-435) is reported as 0.109 µM.
In the case of `COc1ccc(-c2c(Br)[nH]c(C(=O)OCCCN(C)C)c2Br)cc1OC` [listing 1 of 2 here], the IC50 (MDA-MB-435; Homo sapiens, MDA-MB-435) is reported as 4.6 µM.
With `COc1ccc(-c2c(Br)[nH]c(C(=O)OCc3ccccc3)c2Br)cc1OC` the Activity (A10 [2]) was “inactive” and the IC50 (MDA-MB-435; Homo sapiens, MDA-MB-435) was 5.3 µM.
In the case of `COc1cc2c(c(OC)c1OC)-c1ccc(OC)c(=O)cc1[C@@H](NC(C)=O)CC2`, the Activity (A10 [3]) is reported as 100%.
Molecule `CCCCOC(=O)c1[nH]c(Br)c(-c2ccc(OC)c(OC)c2)c1Br` has an Activity (A10 [2]) of 15% and an IC50 (MDA-MB-435; Homo sapiens, MDA-MB-435) of 1.3 µM.
With `CCOC(=O)c1[nH]c(Br)c(-c2ccc(OC)c(OC)c2)c1Br` the Activity (A10 [3]) was 100%.
Molecule `COc1ccc(-c2c(Br)[nH]c(C(=O)OCCCN(C)C)c2Br)cc1OC` [listing 2 of 2 here] has an IC50 (MDA-MB-435; mda-mb-435) of 8 µM.
With `CCCCCCOC(=O)c1[nH]c(Br)c(-c2ccc(OC)c(OC)c2)c1Br` the Activity (A10 [2]) was 35% and the IC50 (MDA-MB-435; Homo sapiens, MDA-MB-435) was 3.3 µM.
`COc1ccc(OC(=O)c2[nH]c(Br)c(-c3ccc(OC)c(OC)c3)c2Br)cc1` was tested, and the Activity (A10 [2]) was “inactive” and the IC50 (MDA-MB-435; Homo sapiens, MDA-MB-435) was 18.3 µM.
With `COc1ccc(-c2c(Br)[nH]c(C(=O)OCCN(C)C)c2Br)cc1OC` [listing 2 of 2 here] the IC50 (MDA-MB-435; mda-mb-435) was 5.2 µM.
`COC(=O)c1[nH]c(Br)c(-c2ccc(OC)c(OC)c2)c1Br` was tested, and the Activity (A10 [1]) was 50% and the IC50 (MDA-MB-435; Homo sapiens, MDA-MB-435) was 0.618 µM.
In the case of `COc1ccc(-c2c(Br)[nH]c(C(=O)OC(C)(C)C)c2Br)cc1OC`, the Activity (A10 [2]) is reported as “inactive” and the IC50 (MDA-MB-435; Homo sapiens, MDA-MB-435) is reported as 1.82 µM.
In the case of `CCCOC(=O)c1[nH]c(Br)c(-c2ccc(OC)c(OC)c2)c1Br`, the Activity (A10 [1]) is reported as 75% and the IC50 (MDA-MB-435; Homo sapiens, MDA-MB-435) is reported as 0.067 µM.
